According to ChEMBL document CHEMBL1155950, “Novel amidino-substituted thienyl- and furylvinylbenzimidazole: derivatives and their photochemical conversion into corresponding diazacyclopenta[c]fluorenes. synthesis, interactions with DNA and RNA, and antitumor evaluation. 4” (J Med Chem, 2008):
Activity calls are given as the source filed them. No cut-off for these calls is given here.

Columns and labels:
Bos taurus [1] = species on record: Bos taurus; assay: Inhibition of calf thymus topoisomerase 1 assessed as induction of supercoiled plasmid pCI DNA nicking at 100 uM after 30 mins by gel electrophoresis
Outline: (§1)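 Calf thymus topoisomerase I (8 U) with 0.8 µg negatively supercoiled pCI plasmid in relaxation buffer (10 mM Tris-HCl pH 7.5, 175 mM KCl, 5 mM MgCl2, 0.1 mM EDTA, 2.5% glycerol), ± test agent, 37 °C for 30 min. Stopped with SDS, then proteinase K digestion and phenol/chloroform/isoamyl alcohol extraction. Split onto 1% agarose gels with or without 0.5 µg/mL ethidium bromide. Nicked, relaxed and supercoiled bands viewed under UV.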

[2] = Binding affinity to polyG-polyC double stranded RNA at pH 7.0 by fluorimetric titration
Outline: (§2)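 Polynucleotide, given as phosphate concentration, added in portions to the compound in Na cacodylate buffer pH 7.0, I = 0.05 mol dm^-3, with polynucleotide in high excess. Emission recorded 350–550 nm, absorbance below 0.05 at excitation. Ks and n from nonlinear least-squares Scatchard fits. log K recalculated at fixed n = 0.2.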

MIA PaCa-2 [3] = assay: Antiproliferative activity against human MiaPaCa2 cells after 72 hrs by MTT assay; type: functional, cell-based; details: MIA PaCa-2, 72 h
Outline: (§3)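 Monolayer cultures in DMEM with 10% FBS, 2 mM L-glutamine, penicillin and streptomycin, at 37 °C in 5% CO2. Seeded at 1 × 10⁴ to 3 × 10⁴ cells/mL on day 0. Compounds added at 10^-8 to 10^-4 M, then 72 h. MTT read-out, quadruplicate in three experiments, with a solvent control. IC50 by linear regression of percent growth around 50%.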

HEp-2 = assay: Antiproliferative activity against human Hep2 cells after 72 hrs by MTT assay; type: functional, cell-based; details: HEp-2, 72 h; outline: as §3
MIA PaCa-2 [4] = assay: Cell cycle arrest in human MiaPaCa2 cells assessed as accumulation at G2/M phase at 10 uM after 72 hrs by flow cytometry; type: functional
Outline: (§4)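 2 × 10⁵ cells per well, compound (10 µM) added after 24 h, then 24, 48 or 72 h. Floating and attached cells pooled, fixed in 70% ethanol and kept at −20 °C. Stained with PI 1 µg/mL plus RNase A 0.2 µg/µL. 20 000 events by flow cytometry, phase percentages from DNA histograms. Duplicates, repeated at least twice.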

SW-620 = assay: Antiproliferative activity against human SW620 cells after 72 hrs by MTT assay; type: functional, cell-based; details: SW-620, 72 h; outline: as §3
MIA PaCa-2 [5] = assay: Cell cycle arrest in human MiaPaCa2 cells assessed as accumulation at G2/M phase at 10 uM after 24 hrs by flow cytometry; type: functional; outline: as §4
MIA PaCa-2 [6] = assay: Cell cycle arrest in human MiaPaCa2 cells assessed as accumulation at G1/G0 phase at 10 uM after 72 hrs by flow cytometry; type: functional; outline: as §4
MIA PaCa-2 [7] = assay: Induction of apoptosis in human MiaPaCa2 cells at 5 uM after 72 hrs by annexin V assay; type: functional
Outline: (§5)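 2 × 10⁴ cells per well, compounds added after 24 h, exposure 72 h. Floating and attached cells collected, washed and stained with annexin-V-fluorescein plus PI in Hepes buffer, then counted by fluorescence microscopy. Annexin-V-positive cells scored apoptotic, annexin-V/PI-positive scored necrotic. Apoptotic percentage taken relative to total cells.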

MIA PaCa-2 [8] = assay: Cell cycle arrest in human MiaPaCa2 cells assessed as accumulation at S phase at 10 uM after 24 hrs by flow cytometry; type: functional; outline: as §4
DNA [9] = assay: Binding affinity to calf thymus DNA at 0.3 of [compound]/[calf thymus DNA] at pH 7.0 by thermal denaturation assay; type: nucleic-acid assay; details: Bos taurus
Outline: (§6)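 Absorbance at 260 nm followed against temperature for free polynucleotide and complexes, in Na cacodylate buffer pH 7.0, I = 0.05 mol dm^-3. Ligand absorbance subtracted and curves normalized. Tm taken from the first-derivative maximum or by tangent method. ΔTm = Tm(complex) − Tm(free), average of at least two runs, error ±0.5 °C.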

Nucleic Acid = assay: Binding affinity to polyA-polyU double stranded RNA at 0.3 of [compound]/[double stranded polynucleotide] at pH 7.0 by thermal denaturation assay; type: nucleic-acid assay; outline: as §6
MIA PaCa-2 [10] = assay: Cell cycle arrest in human MiaPaCa2 cells assessed as accumulation at G2/M phase at 10 uM after 48 hrs by flow cytometry; type: functional; outline: as §4
MIA PaCa-2 [11] = assay: Cell cycle arrest in human MiaPaCa2 cells assessed as accumulation at S phase at 10 uM after 48 hrs by flow cytometry; type: functional; outline: as §4
MIA PaCa-2 [12] = assay: Cell cycle arrest in human MiaPaCa2 cells assessed as accumulation at G1/G0 phase at 10 uM after 48 hrs by flow cytometry; type: functional; outline: as §4
HeLa [13] = assay: Induction of apoptosis in human HeLa cells at 10 uM after 72 hrs by annexin V assay; type: functional; outline: as §5
Bos taurus [14] = species on record: Bos taurus; assay: Inhibition of calf thymus topoisomerase 1 assessed as induction of supercoiled plasmid pCI DNA nicking at 200 uM after 30 mins by gel electrophoresis
Outline: (§7)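 Calf thymus topoisomerase I (8 U) with 0.8 µg supercoiled pCI in Tris-HCl pH 7.5 buffer with 175 mM KCl, 5 mM MgCl2, 0.1 mM EDTA and 2.5% glycerol, 37 °C for 30 min. Stopped with SDS, then proteinase K at 37 °C for 15 min and phenol/chloroform extraction. Run on 1% agarose with or without 0.5 µg/mL EtBr and viewed under UV.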

HeLa [15] = assay: Induction of apoptosis in human HeLa cells at 5 uM after 72 hrs by annexin V assay; type: functional; outline: as §5
DNA [16] = assay: Binding affinity to calf thymus DNA at 0.2 of [compound]/[calf thymus DNA] at pH 7.0 by thermal denaturation assay; type: nucleic-acid assay; details: Bos taurus; outline: as §6
Bos taurus [17] = species on record: Bos taurus; assay: Inhibition of calf thymus topoisomerase 1-mediated supercoiled plasmid pCI DNA relaxation activity at 200 uM after 30 mins by gel electrophoresis; outline: as §7
DNA [18] = assay: Binding affinity to calf thymus DNA at pH 7.0 by fluorimetric titration; type: nucleic-acid assay; details: Bos taurus; outline: as §2
MIA PaCa-2 [19] = assay: Cell cycle arrest in human MiaPaCa2 cells assessed as accumulation at sub G1 phase at 10 uM after 72 hrs by flow cytometry; type: functional; outline: as §4
DNA [20] = assay: Binding affinity to calf thymus DNA at 0.1 of [compound]/[calf thymus DNA] at pH 7.0 by thermal denaturation assay; type: nucleic-acid assay; details: Bos taurus; outline: as §6
[21] = Binding affinity to polyA-polyU double stranded RNA at pH 7.0 by fluorimetric titration; outline: as §2
MIA PaCa-2 [22] = assay: Cell cycle arrest in human MiaPaCa2 cells assessed as accumulation at sub G1 phase at 10 uM after 24 hrs by flow cytometry; type: functional; outline: as §4
MCF7 = assay: Antiproliferative activity against human MCF7 cells after 72 hrs by MTT assay; type: functional, cell-based; details: MCF7, 72 h; outline: as §3
MIA PaCa-2 [23] = assay: Cell cycle arrest in human MiaPaCa2 cells assessed as accumulation at S phase at 10 uM after 72 hrs by flow cytometry; type: functional; outline: as §4
[24] = Antiproliferative activity against human WI38 cells after 72 hrs by MTT assay; type: cell-based; details: WI-38, 72 h
MIA PaCa-2 [25] = assay: Induction of apoptosis in human MiaPaCa2 cells at 10 uM after 72 hrs by annexin V assay; type: functional; outline: as §5
HeLa [26] = assay: Antiproliferative activity against human HeLa cells after 72 hrs by MTT assay; type: functional, cell-based; outline: as §3
MIA PaCa-2 [27] = assay: Cell cycle arrest in human MiaPaCa2 cells assessed as accumulation at G1/G0 phase at 10 uM after 24 hrs by flow cytometry; type: functional; outline: as §4
MIA PaCa-2 [28] = assay: Cell cycle arrest in human MiaPaCa2 cells assessed as accumulation at sub G1 phase at 10 uM after 48 hrs by flow cytometry; type: functional; outline: as §4
Bos taurus [29] = species on record: Bos taurus; assay: Inhibition of calf thymus topoisomerase 1-mediated supercoiled plasmid pCI DNA relaxation activity at 10 uM after 30 mins by gel electrophoresis; outline: as §1
Bos taurus [30] = species on record: Bos taurus; assay: Inhibition of calf thymus topoisomerase 1 assessed as induction of supercoiled plasmid pCI DNA nicking at 10 uM after 30 mins by gel electrophoresis; outline: as §1

| SMILES | IC50 (MIA PaCa-2 [3]) [µM] | IC50 (HEp-2) [µM] | IC50 (SW-620) [µM] | ΔTm (DNA [9]) [°C] | ΔTm (Nucleic Acid) [°C] | ΔTm (DNA [16]) [°C] | log K (DNA [18]) | ΔTm (DNA [20]) [°C] | IC50 (MCF7) [µM] | IC50 [24] [µM] | IC50 (HeLa [26]) [µM] | further results |
| --- | --- | --- | --- | --- | --- | --- | --- | --- | --- | --- | --- | --- |
| CC[C@@]1(O)C(=O)OCc2c1cc1n(c2=O)Cc2cc3ccccc3nc2-1 |  |  |  |  |  |  |  |  |  |  |  | Activity (Bos taurus [1]): Active |
| C(=C\c1cccs1)/c1nc2ccc(C3=NCCN3)cc2[nH]1.Cl | 10 | 11 | 11 | 1.4 | 2.2 | 1.3 | 5 | 1.3 | 3 | 29 | 5 | log K [2]: 5.6; Activity (MIA PaCa-2 [4]): 19%; Activity (MIA PaCa-2 [5]): 19%; Activity (MIA PaCa-2 [6]): 55%; Activity (MIA PaCa-2 [7]): 2%; Activity (MIA PaCa-2 [8]): 42%; Activity (MIA PaCa-2 [10]): 20%; Activity (MIA PaCa-2 [11]): 31%; Activity (MIA PaCa-2 [12]): 49%; Activity (HeLa [13]): 14%; Activity (Bos taurus [14]): Active; Activity (HeLa [15]): 8%; Activity (Bos taurus [17]): Active; Activity (MIA PaCa-2 [19]): 3%; log K [21]: 5.8; Activity (MIA PaCa-2 [22]): 1%; Activity (MIA PaCa-2 [23]): 26%; Activity (MIA PaCa-2 [25]): 4%; Activity (MIA PaCa-2 [27]): 39%; Activity (MIA PaCa-2 [28]): 1% |
| CC[n+]1c(-c2ccccc2)c2cc(N)ccc2c2ccc(N)cc21 |  |  |  |  |  |  |  |  |  |  |  | Activity (Bos taurus [29]): Active; Activity (Bos taurus [30]): inactive |
| N=C(NC1CCCCC1)c1ccc2nc(/C=C/c3ccco3)[nH]c2c1 | 78 | 65 | > 100 | 1.5 | 1.6 | 1.6 | 5.2 | 1 | 19 | > 100 | 6 |  |
| C(=C\c1ccco1)/c1nc2ccc(C3=NCCN3)cc2[nH]1 | 51 | 67 | 50 |  |  |  |  |  | 9 | > 100 | 10 |  |
| N=C(N)c1ccc2nc(/C=C/c3ccco3)[nH]c2c1 | > 100 | 19 | 16 |  |  |  |  |  | 12 | > 100 | 4 |  |
